Experiment [1] has as its system Rattus norvegicus. Description: Trabecular thickness […] measured Histomorphometrically after a dose of 10 ug/kg in proximal tibial metaphysis. The format is functional, Trabecula. The method in brief:
(§1)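 Six-month-old rats were ovariectomized, and 60 days later daily subcutaneous dosing began for 60 days, with vehicle of acetate-buffered saline, methylcellulose and polysorbate. Xylenol orange (90 mg/kg) labelled bone pre-treatment and calcein (10 mg/kg) 14 and 4 days pre-sacrifice. Histomorphometry covered the proximal tibial metaphysis 1-4 mm distal to the growth plate-metaphyseal junction. Groups were 6-8 rats, compared by ANOVA/LSD vs vehicle.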

Experiment [2] relates to Rattus norvegicus. Description: Tissue area (mm) measured Histomorphometrically after a dose of 100 ug/kg in tibial diaphysis. It is filed as functional. The method in brief: (§2)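 Rats on natural chow (1.46% Ca) were bilaterally ovariectomized at 6 months and left untreated for 60 days. They then received once-daily subcutaneous doses for 60 days, with vehicle of acetate-buffered saline, methylcellulose and polysorbate. Xylenol orange (90 mg/kg) was given before treatment and calcein (10 mg/kg) 14 and 4 days before sacrifice. Tibiae were analysed by fluorescent histomorphometry, 6-8 rats/group, ANOVA/LSD vs vehicle.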

Experiment [3] relates to Rattus norvegicus. Put plainly: Directly measured thickness(um) using micro Computed Tomography(CT) after a dose of 3000 ug/kg in Vertebral Bone. It is filed as functional. The method in brief: (§3)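 Micro-CT of the fifth lumbar vertebra, measuring cancellous bone volume and architecture. Rats were 6 months old, OVX 60 days before treatment, then dosed daily for 60 days. Test-agent doses were 10–3000 µg/kg, given as a once-daily subcutaneous injection; 6 mg/kg/day was given to the positive-control group. Groups were compared with vehicle by ANOVA plus LSD test.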

For experiment [4], the target named is T1, Prostaglandin E2 receptor EP3 subtype (Homo sapiens, UniProt P43115).
T1 sequence (P43115 whole entry): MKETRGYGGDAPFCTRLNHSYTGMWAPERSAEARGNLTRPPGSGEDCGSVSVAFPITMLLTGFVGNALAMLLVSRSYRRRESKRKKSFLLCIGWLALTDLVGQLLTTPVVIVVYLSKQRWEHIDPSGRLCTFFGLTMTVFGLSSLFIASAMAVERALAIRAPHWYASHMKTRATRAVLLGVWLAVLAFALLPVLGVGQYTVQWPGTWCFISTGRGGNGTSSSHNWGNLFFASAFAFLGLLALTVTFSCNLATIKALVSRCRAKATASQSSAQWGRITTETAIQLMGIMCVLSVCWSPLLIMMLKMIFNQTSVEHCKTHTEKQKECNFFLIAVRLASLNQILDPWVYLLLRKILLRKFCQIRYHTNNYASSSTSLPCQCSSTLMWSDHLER
Description: In vitro binding at EP3 human prostaglandin receptor using [3H]PGE-2 as radioligand. In a few lines:
(§4)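 Receptors stably expressed in CHO cells, collected 4-5 days after seeding. Membranes made by lysis (Tris, EDTA, protease inhibitors) and 100000g pellet, then resuspended at 1 mg protein/mL in TME. Radioligands at 5 nM: [3H]PGE2 for EP2/EP3/EP4, [3H]Iloprost for IP, [3H]SQ-29548 for TP. Competition binding with filtration and counting.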

For experiment [5], the system named is Rattus norvegicus. Put plainly: Bone formation rate/bone volume (%/year) bone measured histomorphometrically after a dose of 100 ug/kg in proximal tibial metaphysis. It is filed as functional. The settings on record: at 100 µg/kg.
The test system of experiment [6] is Rattus norvegicus. Description: Bone formation rate/tissue volume (%/year) bone measured histomorphometrically after a dose of 3000 ug/kg in proximal tibial metaphysis. It is filed as functional. As to conditions: at 3000 µg/kg.
For experiment [7], the system named is Rattus norvegicus. Put plainly: Bone formation rate/bone volume (%/year) bone measured histomorphometrically after a dose of 1000 ug/kg in proximal tibial metaphysis. The settings on record: at 1000 µg/kg. The format is functional.
Experiment [8] relates to Rattus norvegicus. Put plainly: Mineral apposition rate ([…])bone measured Histomorphometrically after a dose of 10 ug/kg in tibial diaphysis. It is filed as functional. In a few lines: (§5)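 Six-month-old rats, bilaterally ovariectomized, 6-8 per group, on natural chow. After 60 days they received once-daily subcutaneous dosing for 60 days at 0.01–3.0 mg/kg. Vehicle was acetate-buffered saline with methylcellulose and polyoxyethylenesorbitan monooleate. Labels were xylenol orange 90 mg/kg before treatment and calcein 10 mg/kg 14 and 4 days before sacrifice. Tibial histomorphometry was read under fluorescent light, with ANOVA/LSD versus vehicle.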

Experiment [9] deals with Prostacyclin receptor (Homo sapiens, UniProt P43119). Description: In vitro binding at prostanoid IP receptor using [3H]iloprost as radioligand. In a few lines:
as §4

The test system of experiment [10] is Rattus norvegicus. Put plainly: Directly measured thickness(um) using micro Computed Tomography(CT) after a dose of 300 ug/kg in Vertebral Bone. It is filed as functional. In a few lines: as §3
In experiment [11] the test system is Rattus norvegicus. Put plainly: Derived trabecular no […]measured using micro Computed Tomography(CT) after a dose of 30 ug/kg in Vertebral Bone. It is filed as functional, Trabecula. In a few lines:
as §3

Experiment [12] has as its system Rattus norvegicus. Put plainly: Endosteal mineralizing surface Histomorphometrically after a dose of 100 ug/kg in tibial diaphysis. It is filed as functional. In a few lines:
as §5

Experiment [13] concerns Rattus norvegicus. Put plainly: connectivity density (mm-3) using micro Computed Tomography(CT) after a does of 1000 ug/kg in Vertebral Bone. The format is functional. In a few lines: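 Rats were ovariectomized at 6 months of age and, after 60 days, dosed subcutaneously once daily for 60 days, with vehicle of acetate-buffered saline, methylcellulose and polysorbate. At necropsy the fifth lumbar vertebra was scanned by micro-CT to obtain cancellous architecture. Groups were 6-8 rats; results were compared to vehicle by ANOVA with least significant difference test.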

For experiment [14], the system named is Rattus norvegicus. Description: Bone Volume /Tissue Volume (%)measured Histomorphometrically after a dose of 1000 ug/kg in proximal tibial metaphysis. The format is functional. As to conditions: at 1000 µg/kg.
The test system of experiment [15] is Rattus norvegicus. Put plainly: Derived trabecular thickness (um) measured using micro Computed Tomography(CT) after a dose of 10 ug/kg in Vertebral Bone. It is filed as functional, Trabecula. In a few lines: as §3
Experiment [16] has as its target T2, Thromboxane A2 receptor (Homo sapiens, UniProt P21731).
T2 sequence (P21731 whole entry): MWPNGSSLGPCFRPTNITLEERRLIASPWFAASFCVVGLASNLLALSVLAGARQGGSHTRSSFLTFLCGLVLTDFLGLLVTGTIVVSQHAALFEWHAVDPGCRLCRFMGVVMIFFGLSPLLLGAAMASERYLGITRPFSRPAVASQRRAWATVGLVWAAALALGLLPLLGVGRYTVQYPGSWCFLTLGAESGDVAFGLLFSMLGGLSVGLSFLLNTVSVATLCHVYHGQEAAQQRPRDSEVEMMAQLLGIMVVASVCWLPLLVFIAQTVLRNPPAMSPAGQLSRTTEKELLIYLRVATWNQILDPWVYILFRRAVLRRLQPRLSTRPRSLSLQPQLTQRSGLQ
Description: In vitro binding at TP human prostaglandin receptor using [3H]SQ-29,548 as radioligand. The method in brief: as §4

Experiment [17] has as its system Rattus norvegicus. Put plainly: Derived trabecular no […]measured using micro Computed Tomography(CT) after a dose of 100 ug/kg in Vertebral Bone. It is filed as functional, Trabecula. In a few lines:
as §3

The subject of experiment [18] is Rattus norvegicus. Put plainly: Endosteal mineralizing surface Histomorphometrically after a dose of 10 ug/kg in tibial diaphysis. The format is functional. In a few lines: as §5
For experiment [19], the system named is Rattus norvegicus. Put plainly: Bone formation rate/tissue volume (%/year)bone measured Histomorphometrically after a dose of 10 ug/kg in proximal tibial metaphysis. The format is functional. The settings on record: at 10 µg/kg.
Experiment [20] concerns Rattus norvegicus. Put plainly: Marrow area (mm) measured Histomorphometrically after a dose of 10 ug/kg in tibial diaphysis. It is filed as functional. In a few lines: as §5
Experiment [21] relates to Rattus norvegicus. Put plainly: Tissue area (mm) measured Histomorphometrically after a dose of 30 ug/kg in tibial diaphysis. The format is functional. The method in brief:
as §2

In experiment [22] the test system is Rattus norvegicus. Put plainly: Trabecular no (mm)measured Histomorphometrically after a dose of 1000 ug/kg in proximal tibial metaphysis. The format is functional, Trabecula. In a few lines:
as §1

By IC50 is commonly meant the midpoint of a concentration-inhibition curve.

Sequence of Prostacyclin receptor (P43119 whole entry): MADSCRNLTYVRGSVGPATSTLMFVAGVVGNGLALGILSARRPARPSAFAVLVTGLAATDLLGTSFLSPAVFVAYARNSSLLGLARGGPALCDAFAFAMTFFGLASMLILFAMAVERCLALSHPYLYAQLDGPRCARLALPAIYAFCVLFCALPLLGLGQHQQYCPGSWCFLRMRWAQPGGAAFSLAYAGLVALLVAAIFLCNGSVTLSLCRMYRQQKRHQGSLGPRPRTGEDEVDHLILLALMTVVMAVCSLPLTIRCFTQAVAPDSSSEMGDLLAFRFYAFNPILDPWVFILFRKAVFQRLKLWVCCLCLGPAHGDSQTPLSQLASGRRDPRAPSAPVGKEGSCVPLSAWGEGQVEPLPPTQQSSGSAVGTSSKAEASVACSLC

Take `CP(=O)(O)CCC/C=C\C[C@@H]1[C@@H](/C=C/[C@@H](O)COc2ccccc2)[C@H](O)C[C@@H]1O`: in experiment [1], the Trabecular thickness was determined as 35.7 µm. The Tissue area came to 4.95 mm in experiment [2] and 5.19 mm in [21]. In addition, the Directly measured thickness in experiment [3] was 134 µm; in experiment [10], 127 µm. Further, the IC50 in [4], in experiment [9] and in experiment [16] was more than 10 µM in each case. Besides, the Activity amounted to 320.16% in experiment [5]; 20.13% in experiment [6]; 251.82% in experiment [7]; 9.43% in experiment [14]; 9.81% in experiment [19]. In addition, the Mineral apposition rate in experiment [8] was 0.71 µm/day. Also, the Derived trabecular number came to 4.44 mm-1 in [11] and 4.83 mm-1 in [17]. In addition, the Endosteal mineralizing surface in experiment [12] was 22.28%; in experiment [18], 46.62%. This molecule also had a Connectivity density in [13] of 59.66 mm**-3. For the same molecule, in experiment [15], the Derived trabecular thickness worked out at 73 µm. The Marrow area in [20] was found to be 0.93 mm². Besides, the Trabecular no. in experiment [22] was 1.64 1/mm.

These data come from ChEMBL document CHEMBL1134785, “Synthesis and biological evaluation of prostaglandin-F alkylphosphinic acid derivatives as bone anabolic agents for the treatment of osteoporosis” (J Med Chem, 2001).
